Active and inactive are the calls of the source. The rule behind the calls is not given here.
What was measured:
Mus musculus [1] = assay: Antiparkinsonian effect against MPTP-induced hypokinesia in C57/BL6 mouse assessed as movement speed at 20 mg/kg, po administered 15 mins after 30 mg/kg, ip MPTP challenge measured after 1.5 hrs of compound administration for 2 mins (reference value: 2.3 +/- 0.2 cm/s); type: functional, C57Bl/6
How it was run: (§1)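 Male C57BL/6 mice (25–30 g) were given MPTP 0.17 mmol/kg (30 mg/kg) ip and, 15 min later, test agent 0.12 mmol/kg (20 mg/kg) po. Controls received saline. An open-field test (Tru Scan) was run 1.5 h after MPTP for 2 min, recording acts, locomotion time, distance, speed, upright postures and explored holes.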

Mus musculus [2] = assay: Antiparkinsonian effect against MPTP-induced hypokinesia in C57/BL6 mouse assessed as number of upright postures at 20 mg/kg, po administered 15 mins after 30 mg/kg, ip MPTP challenge measured after 1.5 hrs of compound administration for 2 mins (reference value: 6.5 +/- 1.3 upright postures); type: functional, C57Bl/6; how it was run: as §1
Mus musculus [3] = assay: Antiparkinsonian effect against MPTP-induced hypokinesia in C57/BL6 mouse assessed as movement distance at 20 mg/kg, po administered 15 mins after 30 mg/kg, ip MPTP challenge […] for 2 mins (reference value: 276.8 +/- 27.8 cm); type: functional, C57Bl/6
Mus musculus [4] = assay: Antiparkinsonian effect against MPTP-induced hypokinesia in C57/BL6 mouse assessed as time of locomotory activity at 20 mg/kg, po administered 15 mins after 30 mg/kg, ip MPTP challenge measured after 1.5 hrs of compound administration for 2 mins (reference value: 58.3 +/- 3.9 sec); type: functional, C57Bl/6; how it was run: as §1
Mus musculus [5] = assay: Antiparkinsonian effect against MPTP-induced hypokinesia in C57/BL6 mouse assessed as number of holes explored at 20 mg/kg, po administered 15 mins after 30 mg/kg, ip MPTP challenge measured after 1.5 hrs of compound administration for 2 mins (reference value: 15.6 +/- 3.3 holes explored); type: functional, C57Bl/6; how it was run: as §1
Mus musculus [6] = assay: Antiparkinsonian effect against MPTP-induced hypokinesia in C57/BL6 mouse assessed as number of locomotory acts at 20 mg/kg, po administered 15 mins after 30 mg/kg, ip MPTP challenge measured after 1.5 hrs of compound administration for 2 mins (reference value: 84.1 +/- 1.9 locomotor acts); type: functional, C57Bl/6; how it was run: as §1
Rattus norvegicus [7] = assay: Antiparkinsonian effect against MPTP-induced hypokinesia in Wistar rat assessed as number of upright postures at 20 mg/kg, po administered 30 days post 40 mg/kg, ip MPTP challenge measured on 30th day 2 hrs post compound administration for 2 mins (reference value: 14.6 +/- 1.8 upright postures)
Mus musculus [8] = assay: Antiparkinsonian effect against MPTP-induced hypokinesia in C57/BL6 mouse assessed as movement distance at 20 mg/kg, po administered 24 hrs after 4 X 20 mg/kg, ip MPTP challenge measured after 2 hrs of compound administration for 2 mins (reference value: 556.7 +/- 19.6 cm); type: functional, C57Bl/6
Mus musculus [9] = assay: Antiparkinsonian effect against MPTP-induced hypokinesia in C57/BL6 mouse assessed as time of locomotory activity at 20 mg/kg, po administered 24 hrs after 4 X 20 mg/kg, ip MPTP challenge measured after 2 hrs of compound administration for 2 mins (reference value: 90.0 +/- 1.4 sec); type: functional, C57Bl/6
Mus musculus [10] = assay: Antiparkinsonian effect against MPTP-induced hypokinesia in C57/BL6 mouse assessed as number of holes explored at 20 mg/kg, po administered 24 hrs after 4 X 20 mg/kg, ip MPTP challenge measured after 2 hrs of compound administration for 2 mins (reference value: 4.1 +/- 1.1 holes explored); type: functional, C57Bl/6
Rattus norvegicus [11] = assay: Antiparkinsonian effect against MPTP-induced hypokinesia in Wistar rat assessed as number of holes explored at 20 mg/kg, po administered 30 days post ip MPTP challenge measured on 30th day 2 hrs post compound administration for 2 mins (reference value: 4.6 +/- 0.9 holes explored)
Rattus norvegicus [12] = assay: Antiparkinsonian effect against MPTP-induced hypokinesia in Wistar rat assessed as time of locomotory activity at 20 mg/kg, po administered 30 days post 40 mg/kg, ip MPTP challenge measured on 30th day 2 hrs post compound administration for 2 mins (reference value: 69.7 +/- 2.1 sec)
Mus musculus [13] = assay: Antiparkinsonian effect against MPTP-induced hypokinesia in C57/BL6 mouse assessed as number of locomotory acts at 20 mg/kg, po administered 24 hrs after 4 X 20 mg/kg, ip MPTP challenge measured after 2 hrs of compound administration for 2 mins (reference value: 73.3 +/- 2.3 locomotor acts); type: functional, C57Bl/6
Mus musculus [14] = assay: Antiparkinsonian effect against MPTP-induced hypokinesia in C57/BL6 mouse assessed as movement speed at 20 mg/kg, po administered 24 hrs after 4 X 20 mg/kg, ip MPTP challenge measured after 2 hrs of compound administration for 2 mins (reference value: 4.6 +/- 0.2 cm/s); type: functional, C57Bl/6
Rattus norvegicus [15] = assay: Antiparkinsonian effect against MPTP-induced hypokinesia in Wistar rat assessed as number of locomotory acts at 20 mg/kg, po administered 30 days post 20 mg/kg, ip MPTP challenge measured on 30th day 2 hrs post compound administration for 2 mins (reference value: 80.3 +/- 2.5 locomotor acts); type: functional
Rattus norvegicus [16] = assay: Antiparkinsonian effect against MPTP-induced hypokinesia in Wistar rat assessed as movement speed at 20 mg/kg, po administered 30 days post ip MPTP challenge measured on 30th day 2 hrs post compound administration for 2 mins (reference value: 3.0 +/- 0.2 cm/s)
Rattus norvegicus [17] = assay: Inhibition of haloperidol-induced catalepsy in Wistar rat at 20 mg/kg, po administered 10 mins before haloperidol challenge measured for 30 to 240 mins; type: functional, organism-based; design: dose 20 mg/kg
How it was run: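 Male Wistar rats (six per group) were dosed po with 0.12 mmol/kg (20 mg/kg), and 10 min later received haloperidol 4.0 μmol/kg (1.5 mg/kg) ip in saline. Controls received haloperidol only. Immobility time on parallel bars was recorded at 30, 60, 120, 180 and 240 min at rt. Total catalepsy duration and % cataleptic animals were scored.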

Mus musculus [18] = assay: Antiparkinsonian effect against MPTP-induced hypokinesia in C57/BL6 mouse assessed as number of upright postures at 20 mg/kg, po administered 24 hrs after 4 X 20 mg/kg, ip MPTP challenge measured after 2 hrs of compound administration for 2 mins (reference value: 24.9 +/- 3.3 upright postures); type: functional, C57Bl/6
Rattus norvegicus [19] = assay: Antiparkinsonian effect against MPTP-induced hypokinesia in Wistar rat assessed as movement distance at 20 mg/kg, po administered 30 days post ip MPTP challenge measured on 30th day 2 hrs post compound administration for 2 mins (reference value: 367 +/- 21.2 cm)
Rattus norvegicus [20] = assay: Antiparkinsonian effect against MPTP-induced hypokinesia in Wistar rat assessed as movement distance at 10 mg/kg, po administered 30 days post 20 mg/kg, ip MPTP challenge measured on 30th day 2 hrs post compound administration for 2 mins (reference value: 367 +/- 21.2 cm); type: functional
Rattus norvegicus [21] = assay: Antiparkinsonian effect against MPTP-induced hypokinesia in Wistar rat assessed as number of holes explored at 10 mg/kg, po administered 30 days post 20 mg/kg, ip MPTP challenge measured on 30th day 2 hrs post compound administration for 2 mins (reference value: 4.6 +/- 0.9 holes explored); type: functional
Rattus norvegicus [22] = assay: Antiparkinsonian effect against MPTP-induced hypokinesia in Wistar rat assessed as number of locomotory acts at 10 mg/kg, po administered 30 days post 40 mg/kg, ip MPTP challenge measured on 30th day 2 hrs post compound administration for 2 mins (reference value: 80.3 +/- 2.5 locomotor acts)
Rattus norvegicus [23] = assay: Antiparkinsonian effect against MPTP-induced hypokinesia in Wistar rat assessed as time of locomotory activity at 10 mg/kg, po administered 30 days post 20 mg/kg, ip MPTP challenge measured on 30th day 2 hrs post compound administration for 2 mins (reference value: 69.7 +/- 2.1s); type: functional
Rattus norvegicus [24] = assay: Antiparkinsonian effect against MPTP-induced hypokinesia in Wistar rat assessed as number of upright postures at 10 mg/kg, po administered 30 days post 20 mg/kg, ip MPTP challenge measured on 30th day 2 hrs post compound administration for 2 mins (reference value: 14.6 +/- 1.8 upright postures); type: functional

`C=C(C)[C@H]1CC=C(C)[C@H](O)[C@@H]1O` showed an Activity (Mus musculus [1]) of 1.2 cm/s, an Activity (Mus musculus [2]) of 3.1 and a Movement distance (Mus musculus [3]) of 245.9 cm. The Time (Mus musculus [4]) was 55.6 s, the Activity (Mus musculus [5]) was 14.4 and the Activity (Mus musculus [6]) was 80.2.
`C=C(C)[C@H]1CC=C(C)[C@@H](O)[C@H]1O` was tested, and the Activity (Mus musculus [1]) was 2.1 cm/s, the Activity (Mus musculus [2]) was 7.9 and the Movement distance (Mus musculus [3]) was 257.7 cm. The Time (Mus musculus [4]) was 56.6 s, the Activity (Mus musculus [5]) was 8.1 and the Activity (Mus musculus [6]) was 82.4.
In the case of `C=C(C)[C@@H]1CC=C(C)[C@@H](O)[C@H]1O`, the Activity (Mus musculus [1]) is reported as 1.7 cm/s, the Activity (Mus musculus [2]) is reported as 4 and the Movement distance (Mus musculus [3]) is reported as 212.4 cm. It also gave a Time (Mus musculus [4]) of 45.5 s, an Activity (Mus musculus [5]) of 3.5 and an Activity (Mus musculus [6]) of 64.9.
In the case of `C=C(C)[C@H]1CC=C(C)[C@@H](O)[C@@H]1O`, the Activity (Mus musculus [1]) is reported as 1.3 cm/s, the Activity (Mus musculus [2]) is reported as 4.7 and the Movement distance (Mus musculus [3]) is reported as 158.8 cm. For the same molecule, the Time (Mus musculus [4]) was 46.9 s, the Activity (Mus musculus [5]) was 3.9 and the Activity (Mus musculus [6]) was 65.5.
Work on `C=C(C)[C@@H]1CC=C(C)[C@@H](O)[C@@H]1O` yielded an Activity (Rattus norvegicus [7]) of 10.7, an Activity (Mus musculus [8]) of 439.6 cm and a Time (Mus musculus [9]) of 74.8 s. It also gave an Activity (Mus musculus [10]) of 6.5, an Activity (Rattus norvegicus [11]) of 4.3 and a Time (Rattus norvegicus [12]) of 62.6 s. The Activity (Mus musculus [1]) was 2.7 cm/s, the Activity (Mus musculus [2]) was 3.2 and the Activity (Mus musculus [13]) was 80.5. For the same molecule, the Movement distance (Mus musculus [3]) was 332.6 cm, the Time (Mus musculus [4]) was 64 s and the Activity (Mus musculus [14]) was 3.6 cm/s. It also gave an Activity (Mus musculus [5]) of 13.1, an Activity (Rattus norvegicus [15]) of 81.9 and an Activity (Rattus norvegicus [16]) of 2.5 cm/s. For the same molecule, the inhibition (Rattus norvegicus [17]) was “Active”, the Activity (Mus musculus [18]) was 14.8 and the Activity (Rattus norvegicus [19]) was 305.6 cm. It also gave an Activity (Mus musculus [6]) of 78.6.
With `C=C(C)[C@@H]1CC=C(C)[C@H](O)[C@@H]1O` the Activity (Mus musculus [1]) was 0.4 cm/s, the Activity (Mus musculus [2]) was 1.7 and the Movement distance (Mus musculus [3]) was 55.9 cm. For the same molecule, the Time (Mus musculus [4]) was 15 s, the Activity (Mus musculus [5]) was 0.9 and the Activity (Mus musculus [6]) was 28.5.
Work on `N[C@@H](Cc1ccc(O)c(O)c1)C(=O)O` [LEVODOPA] yielded an Activity (Rattus norvegicus [20]) of 316.8 cm, an Activity (Rattus norvegicus [21]) of 4.6 and an Activity (Rattus norvegicus [22]) of 86. It also gave a Time (Rattus norvegicus [23]) of 65.1 s and an Activity (Rattus norvegicus [24]) of 9.6.
`C=C(C)[C@@H]1CC=C(C)[C@H](O)[C@H]1O` was tested, and the Activity (Mus musculus [1]) was 2.1 cm/s, the Activity (Mus musculus [2]) was 10.3 and the Movement distance (Mus musculus [3]) was 253.3 cm. It also gave a Time (Mus musculus [4]) of 55.7 s, an Activity (Mus musculus [5]) of 8.1 and an Activity (Mus musculus [6]) of 77.4.
`C=C(C)[C@H]1CC=C(C)[C@H](O)[C@H]1O` was tested, and the Activity (Mus musculus [1]) was 1.1 cm/s, the Activity (Mus musculus [2]) was 2.5 and the Movement distance (Mus musculus [3]) was 147.8 cm. The Time (Mus musculus [4]) was 34.9 s, the Activity (Mus musculus [5]) was 4.4 and the Activity (Mus musculus [6]) was 57.9.
